Experimental data published in ChEMBL document CHEMBL3045276, “Synthesis and biological activity of some novel trifluoromethyl-substituted 1,2,4-triazole and bis(1,2,4-triazole) Mannich bases containing piperazine rings” (2010).

Key:
Format in all cases: functional
Echinochloa crus-galli [1] = test: Herbicidal activity against Echinochloa crus-galli (barnyard grass) assessed as inhibition of seedling growth at 100 ug/mL at 28 degC
How it was run: (§1)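 Ten barnyardgrass seeds placed in cup over glass beads and filter paper holding 5 mL aqueous test solution (emulsified if needed); germinated 65 h at 28 ± 1 °C under light. Mean above-ground seedling height per cup measured; inhibition percentage derived.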

[2] = test system: Pseudoperonospora cubensis; test: Fungicidal activity against Pseudoperonospora cubensis in cucumber plant two seed leaves stage assessed as control efficacy from disease indices at 500 ug/mL at 18 to 30 degC and above 80%RH relative to control; settings: read-out: GI
How it was run: (§2)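 Cucumber seeds germinated (soaked 2 h in water at 50 °C, kept moist 24 h at 28 °C) and grown in 1:1 vermiculite/peat; two-seed-leaf plants sprayed at 500 μg/mL, then inoculated 2 h later by spraying conidial (C. cassiicola, A. citrullina, P. cubensis), bacterial (P. syringae) or mycelial (S. sclerotiorum) suspension. Held 18-30 °C, >80% RH; four repeats; control efficacy = (CK−PT)/CK×100 from disease indices once untreated plants fully symptomatic.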

Corynespora cassiicola = test: Fungicidal activity against Corynespora cassiicola in cucumber plant two seed leaves stage assessed as control efficacy from disease indices at 500 ug/mL at 18 to 30 degC and above 80%RH relative to control; settings: read-out: GI; how it was run: as §2
[3] = test system: Pseudomonas amygdali pv. lachrymans; test: Fungicidal activity against Pseudomonas syringae pv. lachrymans in cucumber plant two seed leaves stage assessed as control efficacy from disease indices at 500 ug/mL at 18 to 30 degC and above 80%RH relative to control; settings: read-out: GI; how it was run: as §2
[4] = test system: Brassica rapa subsp. oleifera; test: Herbicidal activity against Brassica rapa subsp. oleifera assessed as inhibition of root growth at 10 ug/mL at 28 degC
How it was run: (§3)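 Rape seeds soaked 4 h in distilled water, then 15 per 6 cm dish on filter paper wetted with 2 mL aqueous test solution (emulsified if needed); germinated 65 h at 28 ± 1 °C in darkness. Mean length of 10 roots per dish measured; percentage inhibition calculated against distilled-water check.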

Echinochloa crus-galli [5] = test: Herbicidal activity against Echinochloa crus-galli (barnyard grass) assessed as inhibition of seedling growth at 10 ug/mL at 28 degC; how it was run: as §1
Sclerotinia sclerotiorum = test: Fungicidal activity against Sclerotinia sclerotiorum in cucumber plant two seed leaves stage assessed as control efficacy from disease indices at 500 ug/mL at 18 to 30 degC and above 80%RH relative to control; settings: read-out: GI; how it was run: as §2
Ascochyta = test: Fungicidal activity against Ascochyta […] in cucumber plant two seed leaves stage assessed as control efficacy from disease indices at 500 ug/mL at 18 to 30 degC and above 80%RH relative to control; settings: read-out: GI; how it was run: as §2
[6] = test system: Brassica rapa subsp. oleifera; test: Herbicidal activity against Brassica rapa subsp. oleifera assessed as inhibition of root growth at 100 ug/mL at 28 degC; how it was run: as §3

Q: Which results are given for `FC(F)(F)c1nn(CN2CCN(c3ncccn3)CC2)c(=S)n1/N=C/c1ccccc1`?
A: inhibition at 100 µg/mL (Echinochloa crus-galli [1]): 0%; inhibition of growth at 500 µg/mL [2]: 66.3%; inhibition of growth at 500 µg/mL (Corynespora cassiicola): 56.2%; inhibition of growth at 500 µg/mL [3]: 55.8%; inhibition at 10 µg/mL [4]: 49.2%; inhibition at 10 µg/mL (Echinochloa crus-galli [5]): 0%; inhibition of growth at 500 µg/mL (Sclerotinia sclerotiorum): 41.7%; inhibition of growth at 500 µg/mL (Ascochyta): 37.1%; inhibition at 100 µg/mL [6]: 66.8%
